The record followed here is ChEMBL document CHEMBL1141102, “Structure-activity studies of peptides from the "hot-spot" region of human CD2 protein: development of peptides for immunomodulation” (2005).

Where a SMILES comes first, the peptide text is derived from it. Bridges are numbered along the chain shown (N, C = ends). [ ]: non-standard residue; d: D form. The star is where a group is joined. Pen = CC(C)(S)[C@H](N)C(=O)O; Acm = CC(=O)NC*

One test addresses T1, Lymphocyte function-associated antigen 3 (Homo sapiens) (UniProt P19256).
T1 sequence (whole entry): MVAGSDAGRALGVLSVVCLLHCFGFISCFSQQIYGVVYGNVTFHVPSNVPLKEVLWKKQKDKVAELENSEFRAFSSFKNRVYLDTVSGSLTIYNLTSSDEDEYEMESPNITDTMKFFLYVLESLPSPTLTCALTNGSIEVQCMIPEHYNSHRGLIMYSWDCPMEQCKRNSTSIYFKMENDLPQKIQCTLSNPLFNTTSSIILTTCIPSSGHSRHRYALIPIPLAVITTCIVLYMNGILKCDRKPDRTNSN
Kind of test: Percent inhibition of E-rossette formation in sheep red blood cells at 200 uM on incubation with T-cells; range 5-15%. The format is functional, cell-based. The following applies: Ovis aries. Summed up: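 Sheep RBCs treated with AET at 37 °C for 15 min, used as 0.5% suspension. Peptide serially diluted in PBS, incubated with the SRBCs at 37 °C for 30 min, then Jurkat cells (2×10^6 cells/mL) added for 15 min. Cells pelleted and held at 4 °C for 1 h. Rosettes counted by hemocytometer on at least 200 cells; percent inhibition; mean of three independent experiments.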
The compound H-SIYDTKGKNVLE-NH2 registered an inhibition of 15%.

Test system in the next test: not listed separately
In words: Percent inhibition of CD58 and CD2 interaction in caco-2 and Jurkat cell adhesion assay at 90 uM. The format is functional. The conditions noted are these: Homo sapiens. Put shortly:
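Confluent Caco-2 monolayers (passages 50–60, human CD58) preincubated with peptide in MEM-α at 37 °C for 30 min. Jurkat cells (CD2), loaded with 2 μM BCECF at 37 °C for 1 h, then added at 1×10^6 cells/well for 45 min at 37 °C. Nonadherent cells washed off with PBS; bound cells lysed in 2% Triton X-100/0.2 N NaOH. Background-corrected fluorescence read; percent inhibition; mean of three experiments.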
As for `CC[C@H](C)[C@@H]1NC(=O)[C@@H](N)C(C)(C)SSC[C@@H](C(=O)O)NC(=O)[C@H](CC(C)C)NC(=O)[C@H](C(C)C)NC(=O)[C@H](CC(N)=O)NC(=O)[C@H](CCCCN)NC(=O)CNC(=O)[C@H](CCCCN)NC(=O)[C@H]([C@@H](C)O)NC(=O)[C@H](CC(=O)O)NC(=O)[C@H](Cc2ccc(O)cc2)NC1=O`, at 90 µM the inhibition was 50%. The compound `C[C@@H](O)[C@@H]1NC(=O)[C@@H](CC(=O)O)NC(=O)[C@H](Cc2ccc(O)cc2)NC(=O)[C@@H](CCCCN)NC(=O)CNC(=O)[C@@H](CCCCN)NC1=O` yielded an inhibition at 90 µM of 20%.

`NCCCC[C@@H]1NC(=O)[C@@H](CCC(=O)O)NC(=O)[C@H](CCCCN)NC(=O)[C@@H](CCCN=C(N)N)NC(=O)[C@H](Cc2ccccc2)NC(=O)[C@@H](CCC(=O)O)NC1=O` had an inhibition at 90 µM of 25%. `CC(=O)NCSC[C@H](NC(=O)[C@H](Cc1ccccc1)NC(=O)[C@@H](NC(=O)[C@H](CCC(=O)O)NC(=O)[C@H](CCCCN)NC(=O)[C@H](CCC(=O)O)NC(=O)[C@H](CCCCN)NC(=O)[C@H](CCCN=C(N)N)NC(=O)[C@H](Cc1ccccc1)NC(=O)[C@H](CCC(N)=O)NC(=O)[C@H](C)NC(=O)[C@@H](N)C(C)(C)SCNC(C)=O)[C@@H](C)O)C(=O)O` (H-[Pen](Acm)AQFRKEKETFC(Acm)-OH) came in with an inhibition at 90 µM of 25%. Still for that read-out and setting: under `C[C@@H]1NC(=O)[C@@H](N)C(C)(C)SSC[C@@H](C(=O)O)NC(=O)[C@H](Cc2ccccc2)NC(=O)[C@H]([C@@H](C)O)NC(=O)[C@H](CCC(=O)O)NC(=O)[C@H](CCCCN)NC(=O)[C@H](CCC(=O)O)NC(=O)[C@H](CCCCN)NC(=O)[C@H](CCCN=C(N)N)NC(=O)[C@H](Cc2ccccc2)NC(=O)[C@H](CCC(N)=O)NC1=O` (H-[Pen]AQFRKEKETFC-OH; disulfide 1-12) stands 50%; under H-SIYDTKGKNVLE-NH2, 25%.

One may read the inhibition as the share of the control response that was lost under treatment. A low value points to little suppression.
